Data: ChEMBL document CHEMBL3259519, “Targeting triple-negative breast cancer cells with 6,7-bis(hydroxymethyl)-1H,3H-pyrrolo[1,2-c]thiazoles” (Eur J Med Chem, 2014)
Active and inactive are the calls of the source. The calls are words filed in the database; no cut-off is given here.

Key:
HCC1806 [1] = assay: Cell cycle arrest in ER, PR, HER2-deficient human HCC1806 cells as accumulation at pre-G0 phase phase at IC50 after 48 hrs by propidium staining-based FACS analysis; type: functional
Method in brief: (§1)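 2x10^6 cells were attached overnight, then exposed to IC50 for 48 h (DMSO 0.1%). They were fixed in ice-cold 70% ethanol for 30 min in the dark, PBS-washed and stained with PI/RNase for 15 min at RT. Flow cytometry used 488 nm excitation and a 585/42 filter. Sub-G0, G0/G1, S and G2/M fractions were reported as mean ± SD (n≥5).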

MCF7 [2] = assay: Induction of DNA strand break in human MCF7 cells expressing ER and BRCA2 at IC50 after 48 hrs by alkaline comet assay; type: functional, cell-based
Method in brief: (§2)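 5x10^5 cells got IC50 or 3x IC50 for 48 h (DMSO 0.1%); H2O2-treated cells served as positive control. Cells in 1% low-melt agarose went onto slides precoated with normal-melt agarose. Slides were lysed overnight in alkaline buffer (2.5 M NaCl, EDTA, Tris, DMSO, Triton X-100). Electrophoresis ran in 300 mM NaOH/1 mM EDTA (pH>13) at 25 V for 15 min. Slides were neutralized in Tris pH 7.4 and stained with 25 µg/mL ethidium bromide for fluorescence microscopy.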

MCF7 [3] = assay: Induction of DNA strand break in human MCF7 cells expressing ER and BRCA2 at 3 x IC50 after 48 hrs by alkaline comet assay; type: functional, cell-based; method in brief: as §2
HCC1806 [4] = assay: Induction of DNA strand break in ER, PR, HER2-deficient human HCC1806 cells at IC50 after 48 hrs by alkaline comet assay; type: functional, cell-based; method in brief: as §2
HCC1806 [5] = assay: Induction of DNA strand break in ER, PR, HER2-deficient human HCC1806 cells at 3 x IC50 after 48 hrs by alkaline comet assay; type: functional, cell-based; method in brief: as §2
HCC1806 [6] = assay: Antiproliferative activity against ER, PR, HER2-deficient human HCC1806 cells as growth inhibition after 24 hrs by MTT assay; type: functional, cell-based; settings: HCC1806, 24 h
Method in brief: (§3)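 Cells were seeded at 2x10^4/well and left to attach overnight. Compounds in DMSO were diluted in medium and applied for 24, 48, 72 or 96 h. Cells were then PBS-washed and given 0.5 mg/mL MTT (pH 7.4) at 37 °C for 4 h. Formazan was dissolved in acid isopropanol. IC50 came from dose-response curves by exponential decay fitting (r2>0.9), with 95% CI.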

HCC1806 [7] = assay: Antiproliferative activity against ER, PR, HER2-deficient human HCC1806 cells as growth inhibition after 48 hrs by MTT assay; type: functional, cell-based; settings: HCC1806, 48 h; method in brief: as §3
HCC1806 [8] = assay: Antiproliferative activity against ER, PR, HER2-deficient human HCC1806 cells as growth inhibition after 72 hrs by MTT assay; type: functional, cell-based; settings: HCC1806, 72 h; method in brief: as §3
HCC1806 [9] = assay: Antiproliferative activity against ER, PR, HER2-deficient human HCC1806 cells as growth inhibition after 96 hrs by MTT assay; type: functional, cell-based; settings: HCC1806, 96 h; method in brief: as §3
HCC1954 [10] = assay: Antiproliferative activity against human HCC1954 cells expressing HER2 assessed as growth inhibition after 24 hrs by MTT assay; type: functional, cell-based; settings: HCC1954, 24 h; method in brief: as §3
HCC1954 [11] = assay: Antiproliferative activity against human HCC1954 cells expressing HER2 assessed as growth inhibition after 48 hrs by MTT assay; type: functional, cell-based; settings: HCC1954, 48 h; method in brief: as §3
HCC1954 [12] = assay: Antiproliferative activity against human HCC1954 cells expressing HER2 assessed as growth inhibition after 72 hrs by MTT assay; type: functional, cell-based; settings: HCC1954, 72 h; method in brief: as §3
HCC1954 [13] = assay: Antiproliferative activity against human HCC1954 cells expressing HER2 assessed as growth inhibition after 96 hrs by MTT assay; type: functional, cell-based; settings: HCC1954, 96 h; method in brief: as §3
MCF7 [14] = assay: Antiproliferative activity against human MCF7 cells expressing ER and BRCA2 assessed as growth inhibition after 24 hrs by MTT assay; type: functional, cell-based; settings: MCF7, 24 h; method in brief: as §3
MCF7 [15] = assay: Antiproliferative activity against human MCF7 cells expressing ER and BRCA2 assessed as growth inhibition after 48 hrs by MTT assay; type: functional, cell-based; settings: MCF7, 48 h; method in brief: as §3
MCF7 [16] = assay: Antiproliferative activity against human MCF7 cells expressing ER and BRCA2 assessed as growth inhibition after 72 hrs by MTT assay; type: functional, cell-based; settings: MCF7, 72 h; method in brief: as §3
MCF7 [17] = assay: Antiproliferative activity against human MCF7 cells expressing ER and BRCA2 assessed as growth inhibition after 96 hrs by MTT assay; type: functional, cell-based; settings: MCF7, 96 h; method in brief: as §3
MCF7 [18] = assay: Cytotoxicity against human MCF7 cells expressing ER and BRCA2 assessed as reduction of survival factor at IC50 incubated for 48 hrs measured after 12 days by crystal violet staining-based clonogenic assay; type: functional, cell-based
HCC1806 [19] = assay: Cytotoxicity against ER, PR, HER2-deficient human HCC1806 cells as reduction of survival factor at IC50 incubated for 48 hrs measured after 12 days by crystal violet staining-based clonogenic assay; type: functional
MCF7 [20] = assay: Cytotoxicity against human MCF7 cells expressing ER and BRCA2 assessed as reduction of total protein content at IC50 after 48 hrs by SRB assay relative to control; type: functional; set-up: scale not given: the % may be the effect or the level left
HCC1806 [21] = assay: Cytotoxicity against ER, PR, HER2-deficient human HCC1806 cells as reduction of total protein content at IC50 incubated for 48 hrs by SRB assay relative to control; type: functional; set-up: scale not given: the % may be the effect or the level left
MCF7 [22] = assay: Induction of apoptosis in human MCF7 cells expressing ER and BRCA2 assessed as decrease in viable cells at IC50 after 48 hrs by Annexin V/propidium iodide staining-based flow cytometry relative to control; type: functional
Method in brief: (§4)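 2x10^6 cells were attached overnight, then given IC50 for 48 h (DMSO 0.1%). PBS-washed cells were stained with Annexin V-FITC and PI in binding buffer for 15 min at 4 °C in the dark. Flow cytometry used 488 nm excitation. Cells were gated as viable, apoptotic, late apoptotic/necrotic or necrotic, reported as mean ± SD (n≥5).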

HCC1806 [23] = assay: Induction of apoptosis in triple negative ER, PR, HER2-deficient human HCC1806 cells assessed as increase of late apoptotic/nectrotic cells at IC50 after 48 hrs by Annexin V/propidium iodide staining-based flow cytometry relative to control; type: functional, cell-based; method in brief: as §4
HCC1806 [24] = assay: Induction of apoptosis in triple negative ER, PR, HER2-deficient human HCC1806 cells assessed as decrease of viable cells at IC50 after 48 hrs by Annexin V/propidium iodide staining-based flow cytometry relative to control; type: functional; method in brief: as §4
MCF7 [25] = assay: Induction of apoptosis in human MCF7 cells expressing ER and BRCA2 assessed as increase of late apoptotic/nectrotic cells at IC50 after 48 hrs by Annexin V/propidium iodide staining-based flow cytometry relative to control; type: functional, cell-based; method in brief: as §4
MCF7 [26] = assay: Induction of apoptosis in human MCF7 cells expressing ER and BRCA2 assessed as early apoptotic cells at IC50 after 48 hrs by Annexin V/propidium iodide staining-based flow cytometry relative to control; type: functional, cell-based; method in brief: as §4
MCF7 [27] = assay: Induction of apoptosis in human MCF7 cells expressing ER and BRCA2 assessed as increase of necrotic cells at IC50 after 48 hrs by Annexin V/propidium iodide staining-based flow cytometry relative to control; type: functional, cell-based; method in brief: as §4
HCC1806 [28] = assay: Induction of apoptosis in triple negative ER, PR, HER2-deficient human HCC1806 cells assessed as increase of necrotic cells at IC50 after 48 hrs by Annexin V/propidium iodide staining-based flow cytometry relative to control; type: functional, cell-based; method in brief: as §4
MCF7 [29] = assay: Induction of apoptosis in human MCF7 cells expressing ER and BRCA2 assessed as increase in p53 expression at IC50 after 48 hrs by Western blotting analysis relative to control; type: functional, cell-based
Method in brief: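 Cells were treated with IC50 for 48 h and lysed on ice in RIPA with protease inhibitors, then sonicated and centrifuged. Protein was quantified by BCA and separated on 10% SDS-PAGE, then transferred and blocked with 4% BSA/TBS-T. Blots were probed overnight at 4 °C with anti-p53 (DO7) and actin, then anti-mouse secondary. ECF fluorescence was scanned and quantified.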

MCF7 [30] = assay: Cell cycle arrest in human MCF7 cells expressing ER and BRCA2 assessed as decrease in accumulation at G0/G1 phase at IC50 after 48 hrs by propidium staining-based FACS analysis; type: functional; method in brief: as §1
MCF7 [31] = assay: Cell cycle arrest in human MCF7 cells expressing ER and BRCA2 assessed as increase in accumulation at S phase at IC50 after 48 hrs by propidium staining-based FACS analysis; type: functional; method in brief: as §1
MCF7 [32] = assay: Cell cycle arrest in human MCF7 cells expressing ER and BRCA2 assessed as blockade at G2/M phase at IC50 after 48 hrs by propidium staining-based FACS analysis; type: functional; method in brief: as §1
HCC1806 [33] = assay: Cell cycle arrest in ER, PR, HER2-deficient human HCC1806 cells as accumulation at S phase at IC50 after 48 hrs by propidium staining-based FACS analysis; type: functional; method in brief: as §1
HCC1806 [34] = assay: Cell cycle arrest in ER, PR, HER2-deficient human HCC1806 cells as decrease in accumulation at G0/G1 phase at IC50 after 48 hrs by propidium staining-based FACS analysis; type: functional; method in brief: as §1
HCC1806 [35] = assay: Induction of apoptosis in ER, PR, HER2-deficient human HCC1806 cells as increase in Bax/Bcl2 expression ratio at IC50 after 48 hrs by flow cytometry relative to control
MCF7 [36] = assay: Induction of apoptosis in human MCF7 cells expressing ER and BRCA2 assessed as increase in Bax/Bcl2 expression ratio at IC50 after 48 hrs by flow cytometry relative to control
HCC1806 [37] = assay: Induction of apoptosis in triple negative ER, PR, HER2-deficient human HCC1806 cells assessed as reduction of long term cell survival at IC50 after 48 hrs by clonogenic assay relative to control

Cc1c(CO)c(CO)c2n1[C@@H](c1ccc(O)cc1)SC2
Activity (HCC1806 [1]): Active | Activity (MCF7 [2]): Active | Activity (MCF7 [3]): Active | Activity (HCC1806 [4]): Active | Activity (HCC1806 [5]): Active | IC50 (HCC1806 [6]): 80.3 µM | IC50 (HCC1806 [7]): 26.4 µM | IC50 (HCC1806 [8]): 11.9 µM | IC50 (HCC1806 [9]): 5.4 µM | IC50 (HCC1954 [10]): > 100 µM | IC50 (HCC1954 [11]): 65.6 µM | IC50 (HCC1954 [12]): 46.6 µM | IC50 (HCC1954 [13]): 27.4 µM | IC50 (MCF7 [14]): > 100 µM | IC50 (MCF7 [15]): 86.2 µM | IC50 (MCF7 [16]): 53.9 µM | IC50 (MCF7 [17]): 29.5 µM | Activity (MCF7 [18]): Active | Activity (HCC1806 [19]): <2% | Activity (MCF7 [20]): 15.4% | Activity (HCC1806 [21]): 50% | Activity (MCF7 [22]): 21.4% | Activity (HCC1806 [23]): Active | Activity (HCC1806 [24]): Active | Activity (MCF7 [25]): Active | Activity (MCF7 [26]): Active | Activity (MCF7 [27]): Active | Activity (HCC1806 [28]): Active | Activity (MCF7 [29]): Active | Activity (MCF7 [30]): Active | Activity (MCF7 [31]): Active | Activity (MCF7 [32]): inactive | Activity (HCC1806 [33]): Active | Activity (HCC1806 [34]): Active | Activity (HCC1806 [35]): Active | Activity (MCF7 [36]): Active | Activity (HCC1806 [37]): 1.4%

COc1ccc([C@H]2SCc3c(CO)c(CO)c(C)n32)cc1
IC50 (HCC1806 [6]): 89 µM | IC50 (HCC1806 [7]): 28 µM | IC50 (HCC1806 [8]): 19.4 µM | IC50 (HCC1806 [9]): 12.3 µM | IC50 (HCC1954 [10]): > 100 µM | IC50 (HCC1954 [11]): 84.4 µM | IC50 (HCC1954 [12]): 56.1 µM | IC50 (HCC1954 [13]): 19.2 µM | IC50 (MCF7 [14]): > 100 µM | IC50 (MCF7 [15]): 46.9 µM | IC50 (MCF7 [16]): 32.7 µM | IC50 (MCF7 [17]): 6.6 µM

Cc1c(CO)c(CO)c2n1[C@H](c1ccccc1)SC2(C)C
IC50 (HCC1806 [6]): > 100 µM | IC50 (HCC1806 [7]): 41.7 µM | IC50 (HCC1806 [8]): 26.9 µM | IC50 (HCC1806 [9]): 21.3 µM | IC50 (HCC1954 [10]): 99.5 µM | IC50 (HCC1954 [11]): 69 µM | IC50 (HCC1954 [12]): 55.9 µM | IC50 (HCC1954 [13]): 33.5 µM | IC50 (MCF7 [14]): > 100 µM | IC50 (MCF7 [15]): > 100 µM | IC50 (MCF7 [16]): > 100 µM | IC50 (MCF7 [17]): > 100 µM
